Reference: ChEMBL document CHEMBL4477200, “Design, Synthesis, and Preclinical Evaluation of 4-Substituted-5-methyl-furo[2,3-d]pyrimidines as Microtubule Targeting Agents That Are Effective against Multidrug Resistant Cancer Cells” (J Med Chem, 2016)
Calls of active or inactive are those of the source. The rule behind the calls is not given here.

How the values were obtained:
HeLa [1] = experiment: Cell cycle arrest in human HeLa cells assessed as accumulation at G2/M phase at 5 times IC50 after 18 hrs by flow cytometry (reference value: 17.11 +/- 1.09%); format: functional
Tubulin (Homo sapiens) = Tubulin (Homo sapiens) (UniProt P68371+Q9H4B7+P0DPH7+P68366+Q13509+Q71U36+P04350+Q3ZCM7+P07437+P68363+Q9BQE3+Q6PEY2+Q13885+Q9BVA1+Q9BUF5); experiment: Induction of microtubule disruption in human HeLa cells assessed as multipolarization of spindle at 5 times IC50 incubated for 18 hrs by indirect immunofluorescence analysis relative to vehicle-treated control; format: cell-based
Outline: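 Mitotic spindles and microtubules were imaged by indirect immunofluorescence with a β-tubulin antibody and compared with vehicle-treated cells.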

Tubulin = Tubulin (Bos taurus, UniProt Q6B856+Q862L2+Q862F3); experiment: Inhibition of tubulin assembly in bovine brain […] assessed as reduction in turbidity increase preincubated for 15 mins followed by GTP addition measured for 20 mins by spectrophotometric analysis
Outline: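 Purified bovine brain tubulin, 1.0 mg/mL (10 µM), was preincubated 15 min at 30 °C in 0.8 M monosodium glutamate (pH 6.6) with compound and 4% DMSO. Mixtures were chilled and 0.4 mM GTP added. Turbidity was followed for 20 min at 30 °C. IC50 is the concentration halving the turbidity increase, interpolated between tested concentrations.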

Tubulin (Bos taurus) [2] = molecular target: T1, Tubulin (Bos taurus) (UniProt Q6B856+Q862L2+Q862F3); experiment: Displacement of [3H]colchicine from tubulin in bovine brain homogenate at 1 uM incubated for 10 mins by DEAE-cellulose filter assay; format: tissue-based
Tubulin (Bos taurus) [3] = molecular target: T1, Tubulin (Bos taurus); experiment: Inhibition of [3H]colchicine binding to tubulin in bovine brain homogenate at 5 uM incubated for 10 mins by DEAE-cellulose filter assay; format: tissue-based
SK-OV-3 [4] = experiment: Cytotoxicity against human SKOV3 cells assessed as growth inhibition after 48 hrs by SRB assay; format: functional, cell-based; conditions: SK-OV-3, 48 h
Outline: (§1)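 SRB assay; IC50 is the mean of three independent experiments, each run in triplicate. Cells were kept at 37 °C under 5% CO2. HeLa and SK-OV-3 lines (parental and MDR1-M6/6) were grown in Basal Medium Eagle with 10% FBS, 1% GlutaMAX and 50 µg/mL gentamycin. HeLa WTβIII was grown in DMEM with 10% FBS.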

SK-OV-3 [5] = experiment: Antiproliferative activity against multidrug resistant human SKOV3 cells expressing MDR1-M6/6 after 48 hrs by SRB assay; format: functional, cell-based; conditions: SK-OV-3, 48 h; outline: as §1
HeLa [6] = experiment: Antiproliferative activity against human HeLa cells after 48 hrs by SRB assay; format: functional, cell-based; outline: as §1
HeLa [7] = experiment: Antiproliferative activity against multidrug resistant human HeLa cells expressing wild type beta3 tubulin after 48 hrs by SRB assay; format: functional, cell-based; outline: as §1
SK-OV-3 [8] = experiment: Relative ratio of IC50 for human SKOV3 cells expressing MDR1-M6/6 to IC50 for human SKOV3 cells; format: functional
Outline: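 Rr is the IC50 in Pgp-expressing SK-OV-3 MDR1-M6/6 cells divided by the IC50 in parental SK-OV-3 cells. Both IC50s come from the SRB assay, averaging three independent experiments run in triplicate.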

HeLa [9] = experiment: Relative ratio of IC50 for human HeLa cells expressing wild type beta3 tubulin to IC50 for human HeLa cells; format: functional
[10] = tested on: Tubulin (Rattus norvegicus); experiment: Induction of microtubule depolymerization in rat A10 cells at 2 times EC50 incubated for 18 hrs by indirect immunofluorescence analysis
MDA-MB-435 = experiment: Antitumor activity against human MDA-MB-435 cells xenografted in nude mouse assessed as tumor growth inhibition at 20 mg/kg, ip dosed on days 0 , 2, 4, 6, 8 and 11 relative to control

CSc1ccc(N(C)c2ncnc3occ(C)c23)cc1
Activity (HeLa [1]): 64.09%
Activity (Tubulin (Homo sapiens)): Active
IC50 (Tubulin): 1200 nM
inhibition (Tubulin (Bos taurus) [2]): 79%
inhibition (Tubulin (Bos taurus) [3]): 94%
IC50 (SK-OV-3 [4]): 18.6 nM
IC50 (SK-OV-3 [5]): 32.1 nM
IC50 (HeLa [6]): 15.7 nM
IC50 (HeLa [7]): 14.9 nM
Ratio IC50 (SK-OV-3 [8]): 1.7
Ratio IC50 (HeLa [9]): 0.9
Activity [10]: Active

COc1ccc(/C=C\c2cc(OC)c(OC)c(OC)c2)cc1O [COMBRETASTATIN A4]
Activity (HeLa [1]): 67.58%

CC(=O)O[C@H]1C(=O)[C@@]2(C)[C@H]([C@H](OC(=O)c3ccccc3)[C@]3(O)C[C@H](OC(=O)[C@H](O)[C@@H](NC(=O)c4ccccc4)c4ccccc4)C(C)=C1C3(C)C)[C@]1(OC(C)=O)CO[C@@H]1C[C@@H]2O
TGI (MDA-MB-435): Active

CCCCN(c1ccc(OC)cc1)c1ncnc2occ(C)c12
Activity (HeLa [1]): 64.96%
Activity (Tubulin (Homo sapiens)): Active
IC50 (Tubulin): 1300 nM
inhibition (Tubulin (Bos taurus) [2]): 61%
inhibition (Tubulin (Bos taurus) [3]): 87%
IC50 (SK-OV-3 [4]): 148 nM
IC50 (SK-OV-3 [5]): 200 nM
IC50 (HeLa [6]): 111 nM
IC50 (HeLa [7]): 116 nM
Ratio IC50 (SK-OV-3 [8]): 1.4
Ratio IC50 (HeLa [9]): 1
Activity [10]: Active

CCc1ccc(N(C)c2ncnc3occ(C)c23)cc1
Activity (HeLa [1]): 76.19%
Activity (Tubulin (Homo sapiens)): Active
IC50 (SK-OV-3 [4]): 156 nM
IC50 (SK-OV-3 [5]): 162 nM
IC50 (HeLa [6]): 120 nM
IC50 (HeLa [7]): 159 nM
Ratio IC50 (SK-OV-3 [8]): 1
Ratio IC50 (HeLa [9]): 1.3
Activity [10]: Active

COc1ccc(N(c2ncnc3occ(C)c23)C(C)C)cc1
IC50 (Tubulin): 3000 nM
inhibition (Tubulin (Bos taurus) [3]): 47%

CCCN(c1ccc(OC)cc1)c1ncnc2occ(C)c12
Activity (HeLa [1]): 89.25%
Activity (Tubulin (Homo sapiens)): Active
IC50 (Tubulin): 1100 nM
inhibition (Tubulin (Bos taurus) [2]): 75%
inhibition (Tubulin (Bos taurus) [3]): 92%
IC50 (SK-OV-3 [4]): 40.3 nM
IC50 (SK-OV-3 [5]): 71 nM
IC50 (HeLa [6]): 33.8 nM
IC50 (HeLa [7]): 35.3 nM
Ratio IC50 (SK-OV-3 [8]): 1.8
Ratio IC50 (HeLa [9]): 1
Activity [10]: Active

CCN(c1ccc(OC)cc1)c1ncnc2occ(C)c12
Activity (HeLa [1]): 63.76%
Activity (Tubulin (Homo sapiens)): Active
IC50 (Tubulin): 970 nM
inhibition (Tubulin (Bos taurus) [2]): 84%
inhibition (Tubulin (Bos taurus) [3]): 95%
IC50 (SK-OV-3 [4]): 14.5 nM
IC50 (SK-OV-3 [5]): 18.3 nM
IC50 (HeLa [6]): 15.8 nM
IC50 (HeLa [7]): 14.6 nM
Ratio IC50 (SK-OV-3 [8]): 1.3
Ratio IC50 (HeLa [9]): 0.9
Activity [10]: Active
